Results of several laboratories.
Protocols differ between the studies behind these lines.
Target: Mitogen-activated protein kinase kinase kinase 2 (MAP3K2, Homo sapiens, UniProt Q9Y2U5)
Residues used in one study (Q9Y2U5 1-619): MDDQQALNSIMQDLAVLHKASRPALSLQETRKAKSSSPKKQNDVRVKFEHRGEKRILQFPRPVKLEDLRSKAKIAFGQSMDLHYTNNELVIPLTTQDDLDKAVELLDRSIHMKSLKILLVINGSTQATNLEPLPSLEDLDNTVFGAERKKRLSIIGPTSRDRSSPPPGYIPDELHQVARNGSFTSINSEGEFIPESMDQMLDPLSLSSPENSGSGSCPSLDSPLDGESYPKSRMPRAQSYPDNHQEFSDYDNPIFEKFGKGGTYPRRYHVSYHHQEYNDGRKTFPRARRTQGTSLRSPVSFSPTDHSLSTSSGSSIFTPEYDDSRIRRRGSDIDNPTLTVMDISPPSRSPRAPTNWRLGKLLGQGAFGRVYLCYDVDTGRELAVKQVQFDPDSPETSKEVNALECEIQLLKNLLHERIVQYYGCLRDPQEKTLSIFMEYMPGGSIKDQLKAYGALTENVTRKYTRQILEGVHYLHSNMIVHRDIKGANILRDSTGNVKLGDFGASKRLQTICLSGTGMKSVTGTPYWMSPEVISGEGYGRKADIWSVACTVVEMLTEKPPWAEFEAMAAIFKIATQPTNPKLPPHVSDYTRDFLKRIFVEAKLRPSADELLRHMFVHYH

N#CC1(c2ccccn2)CCN(Cc2cc(C(=O)O)c(=O)n3ccccc23)CC1  remaining binding (cell-free assay, competition with immobilised ligand; 1 µM): 76%
O=c1[nH]c2ccccc2n1C1CCN(Cc2ccc(-c3[nH]c4cc5ncnc5cc4nc3-c3ccccc3)cc2)CC1  remaining signal (cell-free assay; 0.5 µM): 92.4%
Cn1cncc1[C@](O)(COc1ccc(C#N)cc1-c1ccc(OC(F)(F)F)cc1)c1ccc(C#N)cc1  remaining binding (cell-free assay, competition with immobilised ligand; 1 µM): 77%
COCc1c(-c2cc3cc(C)cc(OC)c3s2)c2c(N)ncnn2c1CN1CCNC(=O)C1  inhibition (cell-free assay, competition with immobilised ligand; 1 µM): 98.8%
Cc1nn(C)cc1-c1nc2c(N3CCN(Cc4ccc(Cl)cc4)CC3)c(Cl)cnc2[nH]1  remaining binding (binding, competition with immobilised ligand; 1 µM): 77%
COc1ncccc1-c1cnn2ccc(N3CCN(C(=O)OC(C)C)CC3)nc12  remaining binding (binding, competition with immobilised ligand; 1 µM): 100%
CC(C)(C)c1cc(C=C(C#N)C#N)cc(Br)c1O  remaining activity (enzyme activity, inhibitor; 0.5 µM): 93.7%
Cn1cc(-c2cccc(N3CCc4c(sc5c4CC(C)(C)C5)C3=O)c2CO)cc(Nc2ccncn2)c1=O  inhibition (enzyme activity, inhibitor; 1 µM): -2%
COc1cc(Nc2ncc(F)c(Nc3ccc4c(n3)NC(=O)C(C)(C)O4)n2)cc(OC)c1OC  inhibition (binding, competition with immobilised ligand; 10 µM): 99%
Cn1cc(-c2cc(F)cc(N3CCn4c(cc5c4CCCC5)C3=O)c2CO)cc(Nc2ccc(N3CCN(C4COC4)CC3)cn2)c1=O  inhibition (enzyme activity, inhibitor; 0.1 µM): -1%
Nc1ncc(-c2nc(N3CCOCC3)nc(N3CCOCC3)n2)c(C(F)F)n1  remaining binding (binding, competition with immobilised ligand; 10 µM): 71%
